According to ChEMBL document CHEMBL1955778, “Design and synthesis of novel 7-aminoquinazoline derivatives: antitumor and anticonvulsant activities” (Bioorg Med Chem Lett, 2012):

Columns and labels:
[1] = test system: SNB-19; test: Growth inhibition of human SNB19 cells at 10 uM relative to control; assay type: functional; conditions: read-out: GI
In short: (§1)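 Single-dose screen across the 60-cell-line human tumor panel at 10 μM. Growth inhibition is reported as a percentage, taken as 100 minus the % growth relative to untreated control.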

[2] = test system: BT-549; test: Growth inhibition of human BT549 cells at 10 uM relative to control; assay type: functional; conditions: read-out: GI
In short: (§2)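 Each cell line in a 60-line human tumour panel exposed to one 10 μM concentration. Growth inhibition percentage computed as 100 minus the percentage activity relative to control.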

[3] = test system: SN12C; test: Growth inhibition of human SN12C cells at 10 uM relative to control; assay type: functional; conditions: read-out: GI; in short: as §1
[4] = test system: UACC-62; test: Growth inhibition of human UACC62 cells at 10 uM relative to control; assay type: functional; conditions: read-out: GI; in short: as §1
[5] = test system: SR; test: Growth inhibition of human SR cells at 10 uM relative to control; assay type: functional; conditions: read-out: GI; in short: as §1
[6] = test system: Mus musculus; test: Anticonvulsant activity in mouse assessed as protection against strychnine-induced seizure at 1 mmol/kg, ip administered 30 min prior to strychnine-challenge measured after 60 mins relative to control; assay type: functional
[7] = test system: TK-10; test: Growth inhibition of human TK10 cells at 10 uM relative to control; assay type: functional; conditions: read-out: GI; in short: as §1
[8] = test system: Malme-3M; test: Growth inhibition of human MALME-3M cells at 10 uM relative to control; assay type: functional; conditions: read-out: GI; in short: as §2
[9] = test system: MDA-MB-435; test: Growth inhibition of human MDA-MB-435 cells at 10 uM relative to control; assay type: functional; conditions: read-out: GI; in short: as §2
[10] = test system: UO-31; test: Growth inhibition of human UO31 cells at 10 uM relative to control; assay type: functional; conditions: read-out: GI; in short: as §1
[11] = test system: PC-3; test: Growth inhibition of human PC3 cells at 10 uM relative to control; assay type: functional; conditions: read-out: GI; in short: as §2
[12] = test system: OVCAR-5; test: Growth inhibition of human OVCAR5 cells at 10 uM relative to control; assay type: functional; conditions: read-out: GI; in short: as §2
[13] = test system: MDA-MB-468; test: Growth inhibition of human MDA-MB-468 cells at 10 uM relative to control; assay type: functional; conditions: read-out: GI; in short: as §2
[14] = test system: Mus musculus; test: Anticonvulsant activity in mouse assessed as protection against pentylenetetrazol-induced seizure at 1 mmol/kg, ip administered 30 min prior to pentylenetetrazol-challenge measured after 60 mins relative to control; assay type: functional
[15] = test system: A549; test: Growth inhibition of human A549 cells at 10 uM relative to control; assay type: functional; conditions: read-out: GI; in short: as §2
[16] = test system: K562; test: Growth inhibition of human K562 cells at 10 uM relative to control; assay type: functional; conditions: read-out: GI; in short: as §2
[17] = test system: HOP-62; test: Growth inhibition of human HOP62 cells at 10 uM relative to control; assay type: functional; conditions: read-out: GI; in short: as §2
[18] = test system: HCT-116; test: Growth inhibition of human HCT116 cells at 10 uM relative to control; assay type: functional; conditions: read-out: GI; in short: as §2
[19] = test system: HCT-15; test: Growth inhibition of human HCT15 cells at 10 uM relative to control; assay type: functional; conditions: read-out: GI; in short: as §2
[20] = test system: SF-539; test: Growth inhibition of human SF539 cells at 10 uM relative to control; assay type: functional; conditions: read-out: GI; in short: as §2
[21] = test system: Mus musculus; test: Anticonvulsant activity in mouse assessed as protection against maximal electroshock-induced seizure at 1 mmol/kg, ip administered 30 min prior to maximal electroshock-challenge measured after 60 mins relative to control; assay type: functional
[22] = test system: M14; test: Growth inhibition of human M14 cells at 10 uM relative to control; assay type: functional; conditions: read-out: GI; in short: as §2
[23] = test system: RPMI-8226; test: Growth inhibition of human RPMI8226 cells at 10 uM relative to control; assay type: functional; conditions: read-out: GI; in short: as §2
[24] = test system: KM12; test: Growth inhibition of human KM12 cells at 10 uM relative to control; assay type: functional; conditions: read-out: GI; in short: as §2
[25] = test system: MCF7; test: Growth inhibition of human MCF7 cells at 10 uM relative to control; assay type: functional; conditions: read-out: GI; in short: as §2
[26] = test system: CAKI-1; test: Growth inhibition of human CAKI-1 cells at 10 uM relative to control; assay type: functional; conditions: read-out: GI; in short: as §2
[27] = test system: SK-MEL-5; test: Growth inhibition of human SK-MEL-5 cells at 10 uM relative to control; assay type: functional; conditions: read-out: GI; in short: as §2
[28] = test system: OVCAR-4; test: Growth inhibition of human OVCAR4 cells at 10 uM relative to control; assay type: functional; conditions: read-out: GI; in short: as §2
[29] = test system: U-251; test: Growth inhibition of human U251 cells at 10 uM relative to control; assay type: functional; conditions: read-out: GI; in short: as §1
[30] = test system: T47D; test: Growth inhibition of human T47D cells at 10 uM relative to control; assay type: functional; conditions: read-out: GI; in short: as §1
[31] = test system: OVCAR-8; test: Growth inhibition of human OVCAR8 cells at 10 uM relative to control; assay type: functional; conditions: read-out: GI; in short: as §2
[32] = test system: HL-60(TB); test: Growth inhibition of human HL-60(TB) cells at 10 uM relative to control; assay type: functional; conditions: read-out: GI
In short: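 Single-dose screen at 10 μM across the 60-cell-line tumour panel. Percent growth inhibition = 100 minus percent growth activity relative to untreated control.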

[33] = test system: A498; test: Growth inhibition of human A498 cells at 10 uM relative to control; assay type: functional; conditions: read-out: GI; in short: as §2
[34] = test system: EKVX; test: Growth inhibition of human EKVX cells at 10 uM relative to control; assay type: functional; conditions: read-out: GI; in short: as §2
[35] = test system: ACHN; test: Growth inhibition of human ACHN cells at 10 uM relative to control; assay type: functional; conditions: read-out: GI; in short: as §2
[36] = test system: SNB-75; test: Growth inhibition of human SNB75 cells at 10 uM relative to control; assay type: functional; conditions: read-out: GI; in short: as §1
[37] = test system: SF-295; test: Growth inhibition of human SF295 cells at 10 uM relative to control; assay type: functional; conditions: read-out: GI; in short: as §2
[38] = test system: MOLT-4; test: Growth inhibition of human MOLT4 cells at 10 uM relative to control; assay type: functional; conditions: read-out: GI; in short: as §2
[39] = test system: OVCAR-3; test: Growth inhibition of human OVCAR3 cells at 10 uM relative to control; assay type: functional; conditions: read-out: GI; in short: as §2
[40] = Toxicity in ip dose mouse assessed as mortality; assay type: organism-based; conditions: in vivo
In short: (§3)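 In mice, LD50 is the dose causing 50% mortality. ED50 is the dose protecting 50% of mice against pentylenetetrazole-induced seizures. Therapeutic index = LD50/ED50.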

[41] = test system: MDA-MB-231; test: Growth inhibition of human MDA-MB-231 cells at 10 uM relative to control; assay type: functional; conditions: read-out: GI; in short: as §2
[42] = species: Mus musculus; test: Protective index, ratio of TD50 for mouse to ED50 for pentylenetetrazol-induced seizure in mouse; assay type: functional
In short: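 Mice. Index is TD50/ED50. TD50 is the dose causing minimal neurological toxicity in 50% of mice in the Chimney test. ED50 is the dose protecting 50% of mice against pentylenetetrazole-induced seizures. Both are estimated from testing at several doses.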

[43] = test system: SK-OV-3; test: Growth inhibition of human SKOV3 cells at 10 uM relative to control; assay type: functional; conditions: read-out: GI; in short: as §2
[44] = Neurotoxicity in ip dosed mouse assessed as impaired motor coordination administered 30 mins prior to test by chimney test; assay type: toxicity, organism-based; conditions: in vivo
In short: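 Mice, Chimney test. TD50 is the dose that produces minimal neurological toxicity (impaired motor coordination) in 50% of animals, estimated from testing at several doses.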

[45] = test system: Mus musculus; test: Anticonvulsant activity in mouse assessed as protection against picrotoxin-induced seizure at 1 mmol/kg, ip administered 30 min prior to picrotoxin-challenge measured after 60 mins relative to control; assay type: functional
[46] = test system: CCRF-CEM; test: Growth inhibition of human CCRF-CEM cells at 10 uM relative to control; assay type: functional; conditions: read-out: GI; in short: as §2
[47] = Therapeutic index, ratio of LD50 for mouse to ED50 for pentylenetetrazol-induced seizure in mouse; assay type: organism-based; conditions: in vivo, read-out: Ratio LD50/ED50; in short: as §3
[48] = test system: RXF 393; test: Growth inhibition of human RXF393 cells at 10 uM relative to control; assay type: functional; conditions: read-out: GI; in short: as §2
[49] = test system: Mus musculus; test: Anticonvulsant activity in ip dosed mouse assessed as protection against pentylenetetrazol-induced seizure administered 30 min prior to pentylenetetrazol-challenge measured after 60 mins; assay type: functional
In short: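 Mice received several doses for quantification. ED50 taken as the dose protecting 50% of mice against pentylenetetrazol-induced seizures.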

SMILES | inhibition of growth at 10 µM [3] [%] | inhibition of growth at 10 µM [4] [%] | Activity [6] [%] | inhibition of growth at 10 µM [9] [%] | inhibition of growth at 10 µM [10] [%] | inhibition of growth at 10 µM [11] [%] | Activity [14] [%] | inhibition of growth at 10 µM [15] [%] | inhibition of growth at 10 µM [16] [%] | inhibition of growth at 10 µM [20] [%] | Activity [21] [%] | inhibition of growth at 10 µM [23] [%] | inhibition of growth at 10 µM [25] [%] | inhibition of growth at 10 µM [26] [%] | inhibition of growth at 10 µM [27] [%] | inhibition of growth at 10 µM [28] [%] | inhibition of growth at 10 µM [30] [%] | inhibition of growth at 10 µM [32] [%] | inhibition of growth at 10 µM [34] [%] | inhibition of growth at 10 µM [35] [%] | other results
Cc1ccccc1-n1c(C)nc2cc(NC(=O)c3ccccc3)ccc2c1=O | 15 | 23 | 0 | 16.3 | 2.5 | 8 | 33 | 11 | 9 | 10 | 33 | 2 | 7 | 4 | 17 | 17.3 | 28 | 6 | 11.1 | 24 | inhibition of growth at 10 µM [1]: 14%; inhibition of growth at 10 µM [2]: 18%; inhibition of growth at 10 µM [5]: 3.5%; inhibition of growth at 10 µM [7]: 24%; inhibition of growth at 10 µM [8]: 6%; inhibition of growth at 10 µM [12]: 12%; inhibition of growth at 10 µM [13]: 2%; inhibition of growth at 10 µM [17]: 5%; inhibition of growth at 10 µM [18]: 3.2%; inhibition of growth at 10 µM [19]: 3.7%; inhibition of growth at 10 µM [22]: 12%; inhibition of growth at 10 µM [24]: 26.6%; inhibition of growth at 10 µM [29]: 9%; inhibition of growth at 10 µM [31]: 5%; inhibition of growth at 10 µM [33]: 23%; inhibition of growth at 10 µM [36]: 21.2%; inhibition of growth at 10 µM [37]: 29%; inhibition of growth at 10 µM [38]: 8.2%
Cc1ccccc1-n1c(C)nc2cc(N3C(=O)CSC3c3ccc(Cl)cc3)ccc2c1=O (stereo unspecified) | 5 | 18 | 0 | 7.7 | 15 | 8 | 100 | 12 | 8.4 | 5 | 100 | 9.2 | 5.2 | 3 | 4 | 5 | 4 | 6 | 4 | 3.5 | inhibition of growth at 10 µM [39]: 5.2%; LD50 [40]: 1040 µmol/kg; inhibition of growth at 10 µM [41]: 23.7%; Ratio TD50/ED50 [42]: 1.5; inhibition of growth at 10 µM [43]: 29.2%; TD50 at 0.5 h [44]: 600 µmol/kg; Activity [45]: 75%; inhibition of growth at 10 µM [46]: 11.3%; selectivity ratio [47]: 2.53; inhibition of growth at 10 µM [48]: 3%; inhibition of growth at 10 µM [36]: 7.6%; inhibition of growth at 10 µM [38]: 39.1%; ED50 [49]: 410 µmol/kg
